Measurements as given in ChEMBL document CHEMBL4270659, “Discovery and anti-inflammatory evaluation of benzothiazepinones (BTZs) as novel non-ATP competitive inhibitors of glycogen synthase kinase-3β (GSK-3β)” (Bioorg Med Chem, 2018).

biological target: Glycogen synthase kinase-3 beta (Homo sapiens, UniProt P49841); assay: Inhibition of human recombinant N-terminal His6-tagged human GSK-3beta expressed in Baculovirus infected SF9 cells using prephosphorylated-GS2 polypeptide as substrate after 30 mins by kinase-Glo reagent based luminescence assay
In short: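 GSK-3β was incubated with ATP and GS-2 substrate with or without compound. ATP remaining after the kinase reaction was quantified by Kinase-Glo luminescence. IC50 is the mean of triplicate experiments.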

Chain of Glycogen synthase kinase-3 beta (P49841 whole entry): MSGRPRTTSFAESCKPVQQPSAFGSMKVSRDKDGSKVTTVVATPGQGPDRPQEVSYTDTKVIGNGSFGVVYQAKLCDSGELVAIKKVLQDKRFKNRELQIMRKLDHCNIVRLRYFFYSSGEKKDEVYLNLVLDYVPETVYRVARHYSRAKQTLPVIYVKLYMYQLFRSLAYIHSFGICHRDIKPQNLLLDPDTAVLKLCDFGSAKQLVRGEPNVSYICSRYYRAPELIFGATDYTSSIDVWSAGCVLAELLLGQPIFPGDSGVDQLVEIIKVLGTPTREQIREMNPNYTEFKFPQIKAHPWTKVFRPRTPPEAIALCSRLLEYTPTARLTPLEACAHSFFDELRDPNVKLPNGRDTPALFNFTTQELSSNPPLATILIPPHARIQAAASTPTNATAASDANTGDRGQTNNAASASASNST

| IC50 | Structure (SMILES) |
| --- | --- |
| 27 µM | O=C(NCc1ccco1)c1ccc(C2CC(=O)N(Cc3ccccc3[N+](=O)[O-])c3ccccc3S2)cc1 (stereo unspecified) |
| 17 µM | CS(=O)(=O)Nc1ccccc1CN1C(=O)CC(c2ccc(C(=O)NCc3cccc(Cl)c3)cc2)Sc2ccccc21 (stereo unspecified) |
| > 100 µM | CN1CCN(C(=O)c2ccc(C3CC(=O)N(Cc4ccccc4[N+](=O)[O-])c4ccccc4S3)cc2)CC1 (stereo unspecified) |
| 45 µM | N#Cc1ccc(C2CC(=O)N(Cc3ccccc3[N+](=O)[O-])c3ccccc3S2)cc1 (stereo unspecified) |
| 27 µM | COc1ccc(CNC(=O)c2ccc(C3CC(=O)N(Cc4ccccc4[N+](=O)[O-])c4ccccc4S3)cc2)cc1 (stereo unspecified) |
| 35 µM | COC(=O)c1ccc(C2CC(=O)N(Cc3ccccc3[N+](=O)[O-])c3ccccc3S2)cc1 (stereo unspecified) |
| 49 µM | O=C(c1ccc(C2CC(=O)N(Cc3ccccc3[N+](=O)[O-])c3ccccc3S2)cc1)N1CCCCC1 (stereo unspecified) |
| 18 µM | O=C(NCc1ccc(F)cc1)c1ccc(C2CC(=O)N(Cc3ccccc3[N+](=O)[O-])c3ccccc3S2)cc1 (stereo unspecified) |
| 35 µM | O=C(Nc1ccccn1)c1ccc(C2CC(=O)N(Cc3ccccc3[N+](=O)[O-])c3ccccc3S2)cc1 (stereo unspecified) |
| 21 µM | O=C(NCCc1ccccc1)c1ccc(C2CC(=O)N(Cc3ccccc3[N+](=O)[O-])c3ccccc3S2)cc1 (stereo unspecified) |
| 20 µM | Cc1ccc(C2CC(=O)N(Cc3ccccc3[N+](=O)[O-])c3ccccc3S2)cc1 (stereo unspecified) |
| 100 µM | NC(=O)c1ccccc1CN1C(=O)CC(c2ccc(C(=O)NCc3ccccc3)cc2)Sc2ccccc21 (stereo unspecified) |
| 66 µM | COC(=O)c1cccc(C2CC(=O)N(Cc3ccccc3[N+](=O)[O-])c3ccccc3S2)c1 (stereo unspecified) |
| 33 µM | O=C(NCc1ccc(Cl)cc1)c1ccc(C2CC(=O)N(Cc3ccccc3[N+](=O)[O-])c3ccccc3S2)cc1 (stereo unspecified) |

| Structure (SMILES) | IC50 |
| --- | --- |
| CCN(CC)C(=O)c1ccc(C2CC(=O)N(Cc3ccccc3[N+](=O)[O-])c3ccccc3S2)cc1 (stereo unspecified) | 90 µM |

biological target: Mast/stem cell growth factor receptor Kit (Homo sapiens) (UniProt P10721); assay: Inhibition of human c-KIT at 100 uM
In short: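 Kinase selectivity panel run at 100 μM inhibitor. Activity is reported as % inhibition, the mean of two independent experiments.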

Chain of Mast/stem cell growth factor receptor Kit (Homo sapiens) (P10721 whole entry): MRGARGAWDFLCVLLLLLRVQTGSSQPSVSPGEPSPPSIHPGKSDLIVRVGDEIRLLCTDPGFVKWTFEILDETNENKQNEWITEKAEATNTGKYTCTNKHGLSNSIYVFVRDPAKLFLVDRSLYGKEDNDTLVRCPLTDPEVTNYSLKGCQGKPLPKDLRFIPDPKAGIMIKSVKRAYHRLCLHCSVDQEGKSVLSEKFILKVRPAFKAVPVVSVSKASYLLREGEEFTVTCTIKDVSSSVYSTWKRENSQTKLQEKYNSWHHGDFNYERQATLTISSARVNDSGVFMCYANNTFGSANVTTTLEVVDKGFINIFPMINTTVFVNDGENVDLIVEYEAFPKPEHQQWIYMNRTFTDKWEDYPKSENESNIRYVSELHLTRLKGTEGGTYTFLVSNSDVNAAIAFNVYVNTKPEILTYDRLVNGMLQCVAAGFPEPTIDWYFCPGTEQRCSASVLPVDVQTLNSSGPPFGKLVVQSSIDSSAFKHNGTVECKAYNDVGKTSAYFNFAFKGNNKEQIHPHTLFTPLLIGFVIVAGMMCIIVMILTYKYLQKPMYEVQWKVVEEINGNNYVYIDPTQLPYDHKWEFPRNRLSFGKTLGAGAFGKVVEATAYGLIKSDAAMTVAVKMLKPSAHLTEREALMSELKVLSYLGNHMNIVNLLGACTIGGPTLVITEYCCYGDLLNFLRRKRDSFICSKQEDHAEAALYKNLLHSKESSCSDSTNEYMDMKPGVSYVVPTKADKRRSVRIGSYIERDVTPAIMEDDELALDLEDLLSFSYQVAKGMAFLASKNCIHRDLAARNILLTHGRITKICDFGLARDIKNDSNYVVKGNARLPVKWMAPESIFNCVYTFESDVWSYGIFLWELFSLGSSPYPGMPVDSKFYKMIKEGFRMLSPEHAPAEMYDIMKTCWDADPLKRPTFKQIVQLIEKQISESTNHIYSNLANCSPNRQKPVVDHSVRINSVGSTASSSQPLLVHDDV

| inhibition | Structure (SMILES) |
| --- | --- |
| 49.4% | CCN(CC)CCNC(=O)c1c(C)[nH]c(/C=C2\C(=O)Nc3ccc(F)cc32)c1C |
